Test results reported in paper PMC2193645 (The Journal of Experimental Medicine, 1999).

Experiments:
[1] = system: 3.L2 TCR; details: cited from earlier work; for Half-life: longevity of the 3.L2 TCR–APL complex; for Half-life / Kd: BIAcore; for Kd: read-out: K D k off/k on, kinetic
[2] = system: mature 3.L2 T cells; details: cited from earlier work; for Effect on mature T cells: ligand class in words
[3] = system: QC85.5 hybridoma; assay: T cell hybridoma assay; format: cell-based, mouse; details: IL-2 production; in words
Summary of the method: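 Increasing numbers of splenocytes from transgenic mice were cultured 24 h with QC85.5 hybridoma cells. QC85.5 was raised by immunizing CE/J mice with a position-72 altered Hb peptide, subcloned twice, and recognizes several position-72 variants. IL-2 in supernatant was measured by CTLL-2 proliferation and plotted as CTLL-2 cpm against splenocytes per well. Each point is the mean of triplicate wells.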

[4] = system: 3.L2tg thymocytes; assay: Three-color FACS of thymocytes from APLtg × 3.L2tg mice; format: in vivo, mouse; details: for Interpretation: effect on thymic selection of 3.L2tg T cells: ligand expressed in thymus as mHEL epitope tag, in words
[5] = system: mature 3.L2 T cells; details: B cell apoptosis assay; cited from earlier work
[6] = system: splenocytes from APLtg × 3.L2tg mice; assay: Primary T cell proliferation of naive splenocytes to Hb; format: cell-based, mouse; details: in words
Summary of the method: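 Naive splenocytes from APLtg × 3.L2tg mice or 3.L2tg controls were plated at 5 × 10^5/well with increasing Hb(64–76) peptide concentrations for 48 h. They were then pulsed with 0.4 μCi [3H]TdR for 18 h, harvested and counted. Read-out was mean cpm of triplicate wells per peptide dose, and curves were averaged across several experiments.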

[7] = system: 3.L2.12 hybridoma; details: cited from earlier work

Hb(64–76) N72A [Ligand A72]
Half-life [1]: <2 s
Effect on mature T cells [2]: a weaker antagonist
Stimulation of QC85.5 hybridoma by peptide [3]: produce IL-2
Interpretation: effect on thymic selection of 3.L2tg T cells [4]: modest negative selection
Relative activity [5]: 0.0007

Hb(64–76) N72I [Ligand I72]
Half-life [1]: 2.3 to 3.4 s
Kd [1]: 10 to 20 µM
Effect on mature T cells [2]: an antagonist
Response of naive 3.L2tg splenocytes to Hb(64–76) on the selecting background [6]: tolerant to Hb(64–76)
Interpretation: effect on thymic selection of 3.L2tg T cells [4]: complete negative selection
Relative activity [5]: 0.006

GKKVITAFQEGLK [Ligand Q72, Hb(64–76) N72Q]
Binding to the 3.L2 TCR in BIAcore experiments ([1]; in words): no binding can be detected
Effect on mature T cells [2]: no effect on mature 3.L2 T cells
Stimulation of QC85.5 hybridoma by peptide [3]: stimulated most strongly
Increase in percentage of CD4-SP cells with high levels of the 3.L2 TCR over 3.L2tg control ([4]; P < 0.01): 12%
Interpretation: effect on thymic selection of 3.L2tg T cells [4]: enhance the positive selection
Relative activity [5]: none

Hb(64–76) N72T [Ligand T72]
Half-life [1]: 5.1 s
Kd [1]: 9.9 µM
Reduction of 3.L2.12 stimulation by peptide [7]: 50 fold
Fold less active than N72(wt) [2]: 50 fold
Effect on mature T cells [2]: a weaker agonist
Stimulation of QC85.5 hybridoma by peptide [3]: produce IL-2
Response of naive 3.L2tg splenocytes to Hb(64–76) on the selecting background [6]: tolerant to Hb(64–76)
Interpretation: effect on thymic selection of 3.L2tg T cells [4]: identical effect
Relative activity [5]: 2

Hb(64–76) N72E [Ligand E72]
Effect on mature T cells [2]: no effect on mature T cells
Interpretation: effect on thymic selection of 3.L2tg T cells [4]: no effect on 3.L2tg T cell development
Relative activity [5]: none

GKKVITAFNEGLK [N72(wt), Hb(64–76)]
Half-life [1]: 10.8 s
Kd [1]: 12 µM
Effect on mature T cells [2]: the strongest agonist
Stimulation of QC85.5 hybridoma by peptide [3]: produce IL-2
Response of naive 3.L2tg splenocytes to Hb(64–76) on the selecting background [6]: tolerant to Hb(64–76)
Interpretation: effect on thymic selection of 3.L2tg T cells [4]: complete negative selection
Relative activity [5]: 100
